# Source: ChEMBL document CHEMBL4513216, “Probing the Open Global Health Chemical Diversity Library for Multistage-Active Starting Points for Next-Generation Antimalarials” (ACS Infect Dis, 2020)
# Assay: Toxicity liver stage against HepG2, at 10uM
# Format: cell-based
# Set-up: test concentration 10 uM, cell line HepG2-A16-CD81EGFP
# Conditions: human, HepG2-A16-CD81EGFP cells; read-out: INHIBITION
# Outline: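 Uninfected HepG2-A16-CD81EGFP cells, 3 × 10^3 per well, 1536-well, plated on prespotted compound at 10 μM final, parasite-free screening media added to match infected plates; puromycin 10 μM positive, DMSO 0.5% negative; run in parallel with 48 h PbLuc assay at 37 °C, 5% CO2; viability by CellTiter-Glo luminescence, normalized to controls.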
row,SMILES,cytotoxicity at 10 µM
1,N#Cc1c2n(c3c(N)ncnc13)CCCCC2,15.1%
2,COCCOc1ncccc1CNC(=O)N1CCOCC1,-43.8%
3,CCNC(=O)N[C@H]1C[C@@H](Cc2cc(CN3CCCCC3)on2)C1(C)C,-5.46%
4,Cc1ccc(S(=O)(=O)n2ccn(C(=O)COc3ccccc3)c2=O)cc1,5.34%
5,COc1ccc2nnc(CCCC(=O)NCc3ccccc3)n2n1,-4.1%
6,COC(=O)c1cc(OC)c(OC)cc1N(C)S(C)(=O)=O,7.43%
7,CN(C)C(=O)CN1C[C@H]2CCN(C(=O)c3ccccc3)CC[C@H]2S1(=O)=O,9.1%
8,CC(=O)NCC(=O)NC1CCc2c(ccc(=O)n2CC2CC2)C1 (stereo not drawn),7.89%
9,O=C(c1cocn1)N1CCC2(CC1)CC(OCC1CC1)CO2 (stereo not drawn),10%
10,O=C(NCc1ccccn1)[C@@H]1COC[C@H]2CNC[C@H]21,11.2%
11,Cc1cccc(CNC(=O)c2cccnc2N)c1,11%
12,CCN(Cc1nonc1C)C(=O)Cn1nc(C(F)(F)F)cc1C,0.7%
13,CCCn1c(N2CCCC2)nc2c(C)nn(C)c2c1=O,2.33%
14,CCN(CC)c1nc(C)cc(C(=O)Nc2ccc(Br)cc2)n1,6.46%
15,CNC(=O)c1nn(C)cc1NC(=O)C(C)n1ncc(Cl)c1C (stereo not drawn),8.77%
16,CN(CCc1ccncc1)Cc1c(C2CCCC2)[nH]c2ncccc12,1.46%
17,Cc1cc(N(C)C)nc(C2(C)CCCNC2)n1 (stereo not drawn),1.03%
18,COCC(=O)N1CCC(c2cc(N(C)C)cc(C)n2)CC1,8.6%
19,COc1cc(CN2CCC3(CC(Nc4ccncn4)C3)C2)cc(OC)c1 (stereo not drawn),-9.27%
20,Cc1cccc(C2CCCN(C(=O)c3ccncc3)C2)n1 (stereo not drawn),2.97%
21,COCC(=O)N1CCCC1c1csc(Nc2cnccn2)n1 (stereo not drawn),-8.11%
22,Cc1cnc(CC2COCCN(Cc3nccn3C)C2)cn1 (stereo not drawn),-2.25%
23,O=C(C1CCCCC1)N1CCC(c2n[nH]c3nccnc23)CC1,4.05%

row,SMILES,cytotoxicity at 10 µM
1,Cc1noc(C)c1C(=O)N1CCC2(CC(N(C)c3ccncn3)C2)C1 (stereo not drawn),-5.94%
2,Cc1ncncc1C(=O)N1CCCC(Cc2nccs2)C1 (stereo not drawn),-9.13%
3,Cc1c[nH]nc1C1CCN(S(=O)(=O)N(C)C)CC1,0.462%
4,c1cncc(C2=NOC3(CCN(Cc4c[nH]c5ccccc45)CC3)C2)c1,9.49%
5,COc1ccccc1-c1cc(C(=O)N2CCCC2)c2cnn(C)c2n1,9.4%
6,CN(CC1CCOC1)c1ccc(Br)cn1 (stereo not drawn),8.35%
7,Cc1cnc(CN2CCCCC2c2nc(-c3ccccc3)no2)cn1 (stereo not drawn),-42%
8,CCCS(=O)(=O)N1CCCC(c2nc(-c3ccccc3)c[nH]2)C1 (stereo not drawn),16.2%
9,Cn1cc(CN2CCS(=O)(=O)C(C)(C)C2)cn1,0.512%
10,Cc1cc(C(=O)NC2CCN(c3ncccc3C#N)CC2)on1,0.0456%
11,COC(=O)C(O)C1CCN(CCc2ccncc2)CC1 (stereo not drawn),11.8%
12,C1CCC(CSc2nnnn2C2CC2)OC1 (stereo not drawn),5.29%
13,O=C(NCc1nnc2n1CCCCC2)N(Cc1ccccn1)C1CC1,2.46%
14,Cc1nc(CCNC(=O)C2CC(=O)N(C(C)C)C2)cs1 (stereo not drawn),14.9%
15,O=C(NCc1nccn1CCc1ccccc1)NCC1CCC1,4.7%
16,CC(CC(=O)NCCNS(C)(=O)=O)C1CCCCC1 (stereo not drawn),6.43%
17,Cc1nc(C2CCCN2Cc2cc(Cl)c3c(c2)OCO3)no1 (stereo not drawn),7.51%
18,CN(C)CCNC(=O)Nc1cccc(C[S+]([O-])Cc2ccccc2)c1 (stereo not drawn),6.59%
19,CCN(C(=O)CN(Cc1cccc(O)c1)C1CCC(O)CC1)C1CC1 (stereo not drawn),1.31%
20,Cc1occc1CN(C)C(=O)Nc1ccc(=O)n(C)c1,-53.5%
21,Cc1cc(NCc2cccc(C#N)c2)ccc1Br,7.99%
22,CC(C)(NC(=O)Cc1ccccc1F)C(C)(C)C(=O)O,-9.1%
23,COc1ccccc1C(C)CC(=O)N1CC[C@H](O)C1 (stereo partly drawn),-55.7%

row,SMILES,cytotoxicity at 10 µM
1,OC(CNC1CCSCC1)c1cccc(OCc2ccccc2)c1 (stereo not drawn),8.22%
2,c1ccn(Cc2nnc3n2CCCN(c2cnccn2)C3)c1,-2.2%
3,CN1CCN(c2ncnc3c2c(C(=O)NC2CC2)c2ccccn23)CC1,3.34%
4,COCCN1C[C@H]2[C@@H](C1)N(C(=O)c1cccs1)CC[C@H]2OC,-2.03%
5,CC(C)(CO)Nc1cc(-c2ccncc2)ncn1,-0.89%
6,CNc1ccnc(NCCSc2nccn2C)n1,-42.6%
7,Clc1ccccc1C1(c2ccnc(C3CC3)n2)CCNCC1,7.89%
8,COc1cc(C#N)ccc1OC12CCCN(CC1)C2 (stereo not drawn),-19.1%
9,Cc1nc(CCN(C)C(=O)CN2C(=O)OC[C@@H]2c2ccccc2)no1,-42.2%
10,CC(=O)N1CCN(Cc2c(C)ccc3ccccc23)CC(O)C1 (stereo not drawn),11.8%
11,COCCN(Cc1cccnc1)c1nc(C)nc2oc(C)nc12,-44.1%
12,Cc1nc2c(c(N3CCCC(CO)C3)n1)CCN(Cc1ccco1)CC2 (stereo not drawn),-0.044%
13,CCn1cnnc1CN(C)Cc1c[nH]nc1-c1ccc(F)cc1,-2.59%
14,CC1=CC(C)(C)N(CN2C(=O)c3ccccc3C2=O)c2ccccc21,5.82%
15,CC(C)Cc1cc(CNC(=O)c2cccc3c2NCCC3)no1,-50.7%
16,CC(C)c1cc(NCC2(CO)CCCC2)ncn1,11.9%
17,COc1ccc(OCc2cc(C(=O)N3C[C@@H](C)O[C@@H](C)C3)n[nH]2)c(Cl)c1,-4.28%
18,CCn1c(CC2CCN(C(=O)c3ccnn3C)CC2)n[nH]c1=O,-51.1%
19,O=C(CN1CCCCC1=O)N1CCC2(CC1)[C@H](O)C[C@@H]2O,-1.74%
20,Cc1nn(C)c(C)c1C(C(=O)O)N1CC=C(c2ccccc2)CC1 (stereo not drawn),-2.11%
21,COCCN1CCC(c2nc3c([nH]2)CCCNC3=O)CC1,0.583%
22,CN(Cc1cccnc1)C[C@H]1CC[C@@H](Cc2ccc3c(cnn3C)c2)O1,5.15%
23,CCc1nnc(N2C[C@@H](NC(C)=O)[C@H](c3ccc(C)o3)C2)s1,-54.5%

row,SMILES,cytotoxicity at 10 µM
1,COCCn1ccnc1CN(Cc1ccccn1)CC(C)C,4.96%
2,Cc1cc(NC(=O)CCn2cncn2)no1,2.89%
3,Cc1cccc(C)c1OC1CN(Cc2cnn(C)c2)C1,7.97%
4,CN1CCCN(C[C@H]2C[C@H](CO)CN(Cc3cccnc3N)C2)CC1,-10.7%
5,Cc1ccc(CN2CCN(Cc3ccc(N(C)C)nc3)CC2=O)cc1C,-2.43%
6,Cc1cccnc1CN(C)CC1(O)CCCN(CC2CCCCC2)C1=O (stereo not drawn),-4.09%
7,CC(C)c1cc(COCCC(=O)O)no1,-6.5%
8,CN1CCN(c2cc(CCNC(=O)C3CCC3)nc(C3CC3)n2)CC1,0.462%
9,Cc1ncncc1C(=O)Nc1cnn(CC(=O)NC2CCCC2)c1,4.88%
10,CCC1CCCCN1Cc1ncc(C(C)(C)C)o1 (stereo not drawn),-3.48%
11,Cc1nnc2n1CCN(C(=O)c1cc(C)n(-c3ccccc3)c1C)C2,-4.94%
12,Cc1ccc(C(=O)N2CCCCC2CNC(N)=O)cc1F (stereo not drawn),-6.56%
13,COCCCN(C)C1CCCN(Cc2noc(C3CC3)n2)C1 (stereo not drawn),-15.4%
14,CCN1CCN(C(=O)c2ccc(=O)n(C)c2)c2ccccc21,-1.64%
15,Cc1cc(C)n(CC2CCCN2CCc2ccccn2)n1 (stereo not drawn),-8.01%
16,CN(CC1COc2ccccc2O1)C(=O)CCn1cncn1 (stereo not drawn),-7.36%
17,CCOc1ccccc1OC1CCN(C(=O)c2cnns2)CC1,-3.14%
18,COc1ccc(COCC(O)CN2CCC(c3ccn[nH]3)CC2)cc1 (stereo not drawn),-0.975%
19,CCOc1ncccc1NC(=O)NCC(O)c1ccc(OC)cc1 (stereo not drawn),-16.6%
20,CN(Cc1ccc2c(c1)OCO2)C(=O)Cn1cccnc1=O,-3.96%
21,NC(=O)C1CCN(C(=O)NCc2ccccc2-n2cccn2)CC1,-11.1%
22,Cc1nnc2n1CCN(CCOc1cccc(C#N)c1)C2,-7.88%
23,Cc1cccc(C(=O)N2CCC(c3n[nH]c(C4CC4)n3)CC2)c1,-15.3%

row,SMILES,cytotoxicity at 10 µM
1,CCn1cnnc1CNC(=O)c1ccc(Cl)cc1I,-6.31%
2,CCOc1cc(/C=C/c2ncc(C(=O)O)s2)cc(Br)c1OC,7.59%
3,CCOc1cccc(C(=O)N2CCN(c3nccc(OC)n3)CC2)c1,5.41%
4,Cc1nn(C)c(C)c1CC(=O)N1CCCC(n2ccnc2)C1 (stereo not drawn),-11.5%
5,COc1cccc(CCNC(=O)CN2CCN(C)CC2C)c1 (stereo not drawn),-16.7%
6,CCc1ccc(O)c(C(=O)NC2CCN(S(=O)(=O)CC)CC2)c1,7.37%
7,CCn1nc2c(cc1=O)CN(Cc1nc(-c3ccccn3)no1)CC2,-5.13%
8,Cc1cc(C)n(CC(=O)N2CCC(NS(=O)(=O)c3ccccc3)CC2)n1,4.59%
9,Cn1cnnc1C1CCN(C(=O)CCCOc2ccccc2F)CC1,-6.26%
10,COCc1cccc(CNCc2c(C)nn(C)c2N(C)C)c1,1.08%
11,Cn1c(CN2CCOC(c3nc(C(C)(C)C)n[nH]3)C2)nnc1C1CC1 (stereo not drawn),5.37%
12,Cc1ncc(CN2CCCC2)c2cc(C(=O)c3ccc(Br)cc3)oc12,1.46%
13,Cc1ccc(C(=O)CN(C2=NCCCCC2)c2ccccc2)cc1,17.7%
14,Cc1cc(CN2C[C@H](OCC3CCOCC3)[C@H]3COC[C@H]32)oc1C,6.88%
15,O=C1N(c2cccnc2)CCC12CCCN(Cc1ccco1)C2 (stereo not drawn),-5.79%
16,Cc1ccc(C(=O)N2CCc3c(CN4CCCC4)nn(C)c3C2)cc1C,-4.86%
17,CCc1ccc(CN2CC[C@@H]3NC(=O)CC[C@@H]32)o1,3.06%
18,Cc1cccc(COC2COC3(CCN(S(C)(=O)=O)CC3)C2)n1 (stereo not drawn),8.98%
19,Cn1nc(Cn2cccn2)c2c1CN(C1CCOCC1)C2,10.1%
20,O=C(N1CCOCC1)N1C2CCC(O)(CC2)C1CN1CCOCC1 (stereo not drawn),-1.94%
21,CC(C)c1nnc(N2C[C@H]3CC[C@@H](C2)N(CC2CCC2)C3)s1,-7.38%
